Measurements reported in ChEMBL document CHEMBL3272092, “Synthesis and antihypertensive activity of 5-thio-2-pyridinecarboxylic acid derivatives” (J Med Chem, 1978).
Active and inactive are the calls of the source. The rule behind the calls is not given here.

Assays:
Rattus norvegicus [1] = assay: Antihypertensive activity in spontaneous hypertensive rat model assessed as decrease in blood pressure at 100 mg/kg, po administered for 2 to 4 days measured on day 2 to day 4; assay type: functional
Procedure, shortened: (§1)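 SHR, 4–6 per drug, were dosed daily by gavage for 2 or 4 consecutive days in 3% cornstarch, 5% PEG-400 and 1 drop Tween 80 per mL. After 1 h acclimation, systolic pressure was read by tail-cuff (inflated to 250 mmHg, then lowered; pulse reemergence), at least three readings, at 1, 2, 3 and 24 h post-dose. The peak fall is scored: +, <20 mm up to >80 mm.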

Rattus norvegicus [2] = assay: Toxicity in spontaneous hypertensive rat model at 100 mg/kg, po administered for 2 to 4 days; assay type: organism-based; design: dose 100 mg/kg, route oral; details: in vivo
Canis familiaris [3] = assay: Toxicity in unanesthetized renal hypertensive Mongrel dog model assessed as change in heart rate at 30 mg/kg, po qd measured on day 2; assay type: organism-based, Canis lupus familiaris; design: dose 30 mg/kg, route oral; details: in vivo
Procedure, shortened: (§2)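 Heart rate in unanesthetized renal hypertensive dogs was counted manually from the transducer-recorded arterial pressure trace. Oral dosing was once daily as solid in a gelatin capsule. Readings were at 1.5, 3, 6 and 24 h post-dose, and the maximum change per daily session is reported.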

Canis familiaris [4] = assay: Antihypertensive activity in unanesthetized renal hypertensive Mongrel dog model assessed as change in mean blood pressure at 30 mg/kg, po qd measured on day 3; assay type: functional, Canis lupus familiaris
Procedure, shortened: (§3)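 Unanesthetized renal hypertensive dogs. Arterial pressure was recorded via a hypodermic needle and polyethylene tubing to a pressure transducer. Drug was given orally once daily as solid in a gelatin capsule. Pressure was determined 1.5, 3, 6 and 24 h after each dose, and the maximum change over each daily monitored session is reported.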

Squirrel monkey [5] = assay: Toxicity in normotensive squirrel monkey model assessed as change in heart rate at 100 mg/kg, po qd measured on day 3; assay type: organism-based, Saimiri sciureus; design: dose 100 mg/kg, route oral; details: in vivo
Procedure, shortened: (§4)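 Heart rate in restrained, tail-warmed squirrel monkeys was counted manually from the tail-cuff pressure record. Daily gavage used a suspension in 3% cornstarch, 5% PEG-400 and 1 drop Tween 80 per 10 mL. Monitoring was at 1.5, 3, 5 and 24 h after each dose, and the peak change per administration is reported. Paired t test.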

Squirrel monkey [6] = assay: Toxicity in normotensive squirrel monkey model assessed as change in heart rate at 100 mg/kg, po qd measured on day 1; assay type: organism-based, Saimiri sciureus; design: dose 100 mg/kg, route oral; details: in vivo; procedure, shortened: as §4
Squirrel monkey [7] = assay: Antihypertensive activity in normotensive squirrel monkey model assessed as decrease in systolic blood pressure at 100 mg/kg, po qd measured on day 2 by sphygmomanometry; assay type: functional, Saimiri sciureus, Artery
Procedure, shortened: (§5)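 Restrained squirrel monkeys of either sex with tails warmed by infrared lamp. Systolic pressure was measured indirectly with a tail-base occlusion cuff and pulse transducer. Doses were given daily by gavage as a suspension in 3% cornstarch, 5% PEG-400 and 1 drop Tween 80 per 10 mL. Readings were taken 1.5, 3, 5 and 24 h post-dose. Values are the peak change after each dose, analysed by paired t test.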

Squirrel monkey [8] = assay: Toxicity in normotensive squirrel monkey model at 100 mg/kg, po qd measured on day 3; assay type: organism-based, Saimiri sciureus; design: dose 100 mg/kg, route oral; details: in vivo
Canis familiaris [9] = assay: Toxicity in unanesthetized renal hypertensive Mongrel dog model assessed as change in heart rate at 30 mg/kg, po qd measured on day 1; assay type: organism-based, Canis lupus familiaris; design: dose 30 mg/kg, route oral; details: in vivo; procedure, shortened: as §2
Squirrel monkey [10] = assay: Antihypertensive activity in normotensive squirrel monkey model assessed as decrease in systolic blood pressure at 100 mg/kg, po qd measured on day 3 by sphygmomanometry; assay type: functional, Saimiri sciureus, Artery; procedure, shortened: as §5
Rattus norvegicus [11] = assay: Toxicity in spontaneous hypertensive rat model assessed as bradycardia at 200 mg/kg, po administered for 2 to 4 days; assay type: organism-based; design: dose 200 mg/kg, route oral; details: in vivo
Procedure, shortened: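 Heart rate in SHR was counted from tail-cuff pressure pulses after 1 h acclimation. Rats (4–6 per drug) were gavaged daily for 2 or 4 days at 100 mg/kg (sometimes 200 mg/kg) in 3% cornstarch, 5% PEG-400 and 1 drop Tween 80 per mL. Recordings were at 1, 2, 3 and 24 h after each dose.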

Canis familiaris [12] = assay: Antihypertensive activity in unanesthetized renal hypertensive Mongrel dog model assessed as change in mean blood pressure at 30 mg/kg, po qd measured on day 1; assay type: functional, Canis lupus familiaris; procedure, shortened: as §3
Rattus norvegicus [13] = assay: Antihypertensive activity in spontaneous hypertensive rat model assessed as decrease in blood pressure at 200 mg/kg, po administered for 2 to 4 days measured on day 2 to day 4; assay type: functional; procedure, shortened: as §1
Squirrel monkey [14] = assay: Toxicity in normotensive squirrel monkey model assessed as change in heart rate at 100 mg/kg, po qd measured on day 2; assay type: organism-based, Saimiri sciureus; design: dose 100 mg/kg, route oral; details: in vivo; procedure, shortened: as §4
Canis familiaris [15] = assay: Toxicity in unanesthetized renal hypertensive Mongrel dog model assessed as change in heart rate at 30 mg/kg, po qd measured on day 3; assay type: organism-based, Canis lupus familiaris; design: dose 30 mg/kg, route oral; details: in vivo; procedure, shortened: as §2
Squirrel monkey [16] = assay: Antihypertensive activity in normotensive squirrel monkey model assessed as decrease in systolic blood pressure at 100 mg/kg, po qd measured on day 1 by sphygmomanometry; assay type: functional, Saimiri sciureus, Artery; procedure, shortened: as §5
Canis familiaris [17] = assay: Toxicity in unanesthetized renal hypertensive Mongrel dog model assessed as emesis at 30 mg/kg, po qd measured on day 1 to 4; assay type: organism-based, Canis lupus familiaris; design: dose 30 mg/kg, route oral; details: in vivo
Canis familiaris [18] = assay: Antihypertensive activity in unanesthetized renal hypertensive Mongrel dog model assessed as change in mean blood pressure at 30 mg/kg, po qd measured on day 2; assay type: functional, Canis lupus familiaris; procedure, shortened: as §3

Structure (SMILES)	Activity (Rattus norvegicus [1])	further results
CC(Sc1ccc(C(=O)O)nc1)c1cccc(Cl)c1 (centres undefined)	<20 mmHg	–
CCCCS(=O)(=O)c1ccc(C(=O)O)nc1	inactive	–
Cc1ccc(CSc2ccc(C(=O)[O-])nc2)cc1.[Na+]	<20 mmHg	–
O=C([O-])c1ccc([S+]([O-])Cc2cccc(Br)c2)cn1.[Na+] (centres undefined)	>20 mmHg	–
O=C(O)c1ccc(SCc2ccccc2Cl)cn1	<20 mmHg	–
CC(c1cccc(C(F)(F)F)c1)[S+]([O-])c1ccc(C(=O)O)nc1 (centres undefined)	>20 mmHg	–
CCCC(Sc1ccc(C(=O)O)nc1)c1cccc(C(F)(F)F)c1 (centres undefined)	>20 mmHg	–
O=C([O-])c1ccc(SCc2ccc(Br)cc2)cn1.[Na+]	>40 mmHg	–
O=C([O-])c1ccc([S+]([O-])CCCc2ccccc2)cn1.[Na+] (centres undefined)	<20 mmHg	–
O=C(O)c1ccc(SCCc2ccccc2)cn1	–	Activity (Rattus norvegicus [2]): Toxic
O=C([O-])c1ccc(SCc2c(Cl)cccc2Cl)cn1.[Na+]	<20 mmHg	–
COc1cccc(C[S+]([O-])c2ccc(C(=O)O)nc2)c1 (centres undefined)	<20 mmHg	–
O=C(O)c1ccc(SCc2ccc(Cl)cc2)cn1	>40 mmHg	–
COc1ccc(C[S+]([O-])c2ccc(C(=O)O)nc2)cc1 (centres undefined)	>20 mmHg	–
O=C(O)c1ccc([S+]([O-])Cc2ccc(Cl)cc2)cn1 (centres undefined)	>20 mmHg	–
O=C([O-])c1ccc(S(=O)(=O)Cc2cccc(C(F)(F)F)c2)cn1.[Na+]	<20 mmHg	–
O=C(O)c1ccc(SCc2ccccc2)cn1	>40 mmHg	–
O=C(O)c1ccc(SCc2cccc(C(F)(F)F)c2)cn1	>40 mmHg	Activity (Canis familiaris [3]): 9 bpm; Activity (Canis familiaris [4]): 24 mmHg; Activity (Squirrel monkey [5]): -20 bpm; Activity (Squirrel monkey [6]): -40 bpm; Activity (Squirrel monkey [7]): -25 mmHg; Activity (Squirrel monkey [8]): Toxic; Activity (Canis familiaris [9]): 5 bpm; Activity (Squirrel monkey [10]): -25 mmHg; Activity (Rattus norvegicus [11]): Toxic; Activity (Canis familiaris [12]): 12 mmHg; Activity (Rattus norvegicus [13]): >80 mmHg; Activity (Squirrel monkey [14]): -26 bpm; Activity (Canis familiaris [15]): -12 bpm; Activity (Squirrel monkey [16]): -27 mmHg; Activity (Canis familiaris [17]): Non-toxic; Activity (Canis familiaris [18]): 22 mmHg
